Assay results: ChEMBL document CHEMBL4393712, “Discovery of chalcone-modified estradiol analogs as antitumour agents that Inhibit tumour angiogenesis and epithelial to mesenchymal transition” (Eur J Med Chem, 2019)
Active and inactive are the calls of the source. The rule behind the calls is not given here.

How the values were obtained:
MCF7 [1] = assay: Inhibition of epithelial-mesenchymal transition in human MCF7 cells assessed as increase in E-cadherin expression level at 2 to 10 uM after 48 hrs by Western blot analysis; assay type: functional, cell-based
In short: (§1)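 MCF-7 cells in RPMI 1640 with 10% FBS, 37 °C, 5% CO2, exposed to no drug, 2 or 10 µM for 48 h. RIPA lysates, BCA quantitation, 8% SDS-PAGE, PVDF transfer, primary antibodies overnight 4 °C, secondary 2 h RT, ECL and densitometry for ZO-1, E-cadherin, N-cadherin, vimentin. Mean ± SD of 3 independent tests.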

HUVEC [2] = assay: Effect on FAK expression in HUVEC at 2 to 10 uM after 48 hrs by Western blot analysis; assay type: functional, cell-based; conditions: Homo sapiens
In short: (§2)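 HUVECs grown in RPMI 1640 with 10% FBS, 37 °C, 5% CO2; treated with no drug, 2 or 10 µM for 48 h. Lysed in RIPA with protease/phosphatase inhibitors on ice 30 min, protein by BCA, 8% SDS-PAGE, PVDF transfer, milk block, primary antibody overnight 4 °C, secondary 2 h RT; ECL detection, densitometry. Probed VEGF-R, FAK, p-FAK, SHC.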

SMMC-7721 = assay: Antitumour activity against human SMMC7721 cells assessed as cell growth inhibition measured after 72 hrs by SRB assay; assay type: functional, cell-based; conditions: SMMC-7721, 72 h
In short: (§3)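 Exponentially growing cells trypsinized, seeded at 5 × 10^4 cells/mL in 96-well plates, cultured overnight, then exposed to compounds for 72 h. Cells fixed with 10% TCA 1 h, stained with SRB 15 min, dye dissolved in Tris-HCl, absorbance read; 50% growth-inhibitory concentration calculated.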

PC-3 = assay: Cytotoxicity against human PC3 cells assessed as reduction in cell viability measured after 48 to 72 hrs by MTT assay; assay type: cell-based
In short: (§4)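 Cells seeded at 3 × 10^3 per well in 96-well plates, incubated overnight, then given fresh medium with a range of drug concentrations for 48 h or 72 h. MTT added (final 500 µg/mL) for 4 h, formazan dissolved in DMSO, absorbance at 570 nm; IC50 derived. Mean ± SD of 3 independent tests.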

A549 = assay: Antitumour activity against human A549 cells assessed as cell growth inhibition measured after 72 hrs by SRB assay; assay type: functional, cell-based; conditions: A549, 72 h; in short: as §3
Chorioallantoic membrane = assay: Antiangiogenic activity in chicken chorioallantoic membrane assessed as reduction in neovascularization at 50 ug/ml measured after 72 hrs by CAM assay; assay type: functional; conditions: Gallus gallus
In short: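 Fertilized chicken eggs incubated 6 days at 37 °C; shell windowed and CAM treated (compounds and controls at […] as printed; saline vehicle control). Eggs re-incubated humidified; membranes fixed and harvested after 72 h. Angiogenesis scored by counting blood vessels and imaging neovascular zones; ten eggs per group.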

ECa-109 cell line = assay: Antitumour activity against human EC109 cells assessed as cell growth inhibition measured after 72 hrs by SRB assay; assay type: functional, cell-based; conditions: ECa-109, 72 h; in short: as §3
GES1 = assay: Cytotoxicity against human GES-1 cells assessed as reduction in cell viability measured after 48 to 72 hrs by MTT assay; assay type: cell-based; in short: as §4
MCF7 [3] = assay: Inhibition of epithelial-mesenchymal transition in human MCF7 cells assessed as decrease in vimentin expression level at 2 to 10 uM after 48 hrs by Western blot analysis; assay type: functional, cell-based; in short: as §1
MCF7 [4] = assay: Antitumour activity against human MCF7 cells xenografted in nude mouse assessed as decrease in tumour weight at 22.5 to 45 mg/kg/day, ip administered for 21 days; assay type: functional, organism-based
In short: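 Nude mice (male/female, 4–6 weeks) injected subcutaneously in right forelimb with 5 × 10^7 MCF-7 cells in 200 µL saline; at mean tumour 100 mm3 randomized (n = 5/group): saline 0.2 mL/day, 22.5 or 45 mg/kg/day ip for 21 days. Body weight and tumour volume (length × width²/2) every other day; tumours weighed at day 21.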

[5] = Hepatotoxicity in nude mouse xenografted with human MCF7 cells assessed as slight increase in serum alkaline phosphatase level at 22.5 to 45 mg/kg/day, ip administered for 21 days by biochemical automatic analyzer; assay type: toxicity, organism-based; conditions: in vivo, 504 h
MGC-803 [6] = assay: Cytotoxicity against human MGC803 cells assessed as reduction in cell viability measured after 48 to 72 hrs by MTT assay; assay type: cell-based; in short: as §4
B16 = assay: Antitumour activity against mouse B16 cells assessed as cell growth inhibition measured after 72 hrs by SRB assay; assay type: functional, cell-based; conditions: B16, 72 h; in short: as §3
HUVEC [7] = assay: Cytotoxicity against HUVEC assessed as reduction in cell viability measured after 48 to 72 hrs by MTT assay; assay type: cell-based; conditions: human; in short: as §4
MGC-803 [8] = assay: Antitumour activity against human MGC803 cells assessed as cell growth inhibition measured after 72 hrs by SRB assay; assay type: functional, cell-based; conditions: MGC-803, 72 h; in short: as §3
[9] = Toxicity in nude mouse xenografted with human MCF7 cells assessed as effect on kidney morphological changes at 22.5 to 45 mg/kg/day, ip administered for 21 days by HE staining analysis; assay type: organism-based; conditions: in vivo, 504 h
MCF7 [10] = assay: Antimigratory activity against human MCF7 cells at 2 to 10 uM measured after 24 hrs by transwell assay; assay type: functional, cell-based
In short: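 Cells seeded on upper side of polycarbonate transwell filters in serum-free medium, drug at 0, 2 or 10 µM; complete serum-containing medium in lower chamber as chemoattractant. After 24 h migrated cells fixed in 4% paraformaldehyde 20 min, crystal violet stained 20 min, imaged and counted. Three independent experiments.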

[11] = Hepatotoxicity in nude mouse xenografted with human MCF7 cells assessed as slight increase in serum alanine transaminase level at 22.5 to 45 mg/kg/day, ip administered for 21 days by biochemical automatic analyzer; assay type: toxicity, organism-based; conditions: in vivo, 504 h
MCF7 [12] = assay: Inhibition of epithelial-mesenchymal transition in human MCF7 cells assessed as increase in ZO-1 expression level at 2 to 10 uM after 48 hrs by Western blot analysis; assay type: functional, cell-based; in short: as §1
[13] = target: Focal adhesion kinase 1 (Homo sapiens) (UniProt Q05397); assay: Reduction in FAK phosphorylation in HUVEC at 2 to 10 uM after 48 hrs by Western blot analysis; assay type: cell-based; in short: as §2
HEK293 = assay: Cytotoxicity against human HEK293 cells measured after 48 to 72 hrs by MTT assay; assay type: cell-based; in short: as §4
MDA-MB-231 = assay: Cytotoxicity against human MDA-MB-231 cells assessed as reduction in cell viability measured after 48 to 72 hrs by MTT assay; assay type: cell-based; in short: as §4
[14] = Solubility of the compound in water; assay type: physicochemical; conditions: buffer
MCF7 [15] = assay: Cytotoxicity against human MCF7 cells assessed as reduction in cell viability measured after 48 to 72 hrs by MTT assay; assay type: cell-based; in short: as §4
[16] = Toxicity in nude mouse xenografted with human MCF7 cells assessed as effect on heart morphological changes at 22.5 to 45 mg/kg/day, ip administered for 21 days by HE staining analysis; assay type: organism-based; conditions: in vivo, 504 h
MCF7 [17] = assay: Antimigratory activity against human MCF7 cells at 2 to 10 uM measured after 48 hrs by wound healing assay; assay type: functional, cell-based
In short: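 Cells seeded in 6-well plates, monolayer scratched with pipette tip, washed twice, kept in medium with 2% FBS. Gaps imaged, then drug added (0, 2 or 10 µM for HUVEC and MCF-7); gaps re-imaged after 48 h and migration rate calculated. Three independent experiments; one-way ANOVA.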

[18] = Hepatotoxicity in nude mouse xenografted with human MCF7 cells assessed as slight increase in serum aspartate transaminase level at 22.5 to 45 mg/kg/day, ip administered for 21 days by automatic biochemical analyzer; assay type: toxicity, organism-based; conditions: in vivo, 504 h

Focal adhesion kinase 1 (Homo sapiens), sequence (Q05397 2-1052 limits assumed): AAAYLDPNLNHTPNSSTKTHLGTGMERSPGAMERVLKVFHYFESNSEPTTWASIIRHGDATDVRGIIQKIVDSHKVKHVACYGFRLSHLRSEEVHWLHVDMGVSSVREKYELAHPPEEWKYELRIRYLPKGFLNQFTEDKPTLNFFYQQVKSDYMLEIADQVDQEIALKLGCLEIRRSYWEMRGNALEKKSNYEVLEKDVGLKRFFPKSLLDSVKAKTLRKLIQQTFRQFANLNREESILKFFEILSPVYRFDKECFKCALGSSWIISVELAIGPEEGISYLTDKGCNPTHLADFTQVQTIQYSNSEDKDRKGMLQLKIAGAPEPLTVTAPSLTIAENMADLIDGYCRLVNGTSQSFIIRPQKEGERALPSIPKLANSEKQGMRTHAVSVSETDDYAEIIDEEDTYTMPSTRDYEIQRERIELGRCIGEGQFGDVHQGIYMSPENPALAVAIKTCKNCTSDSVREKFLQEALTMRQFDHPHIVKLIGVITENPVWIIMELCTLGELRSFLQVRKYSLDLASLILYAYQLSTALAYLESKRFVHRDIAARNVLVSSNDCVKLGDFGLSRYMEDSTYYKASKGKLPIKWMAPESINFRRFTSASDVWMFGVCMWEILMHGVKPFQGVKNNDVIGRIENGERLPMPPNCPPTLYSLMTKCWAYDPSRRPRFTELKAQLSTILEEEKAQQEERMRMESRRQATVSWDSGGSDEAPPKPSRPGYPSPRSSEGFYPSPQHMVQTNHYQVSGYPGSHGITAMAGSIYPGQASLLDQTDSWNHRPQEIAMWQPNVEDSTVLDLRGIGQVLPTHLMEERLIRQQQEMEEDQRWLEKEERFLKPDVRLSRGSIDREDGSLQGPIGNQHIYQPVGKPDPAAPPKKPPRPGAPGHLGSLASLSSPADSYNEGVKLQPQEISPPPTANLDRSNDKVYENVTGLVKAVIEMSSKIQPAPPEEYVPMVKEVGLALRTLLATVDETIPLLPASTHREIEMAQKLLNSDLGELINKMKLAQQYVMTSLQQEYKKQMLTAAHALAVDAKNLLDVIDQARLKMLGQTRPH

COc1cc2c(cc1O)CC[C@@H]1[C@@H]2CC[C@]2(C)C(=O)/C(=C/c3ccc(Cl)cc3)C[C@@H]12
inhibition (MCF7 [1]): Active | Activity (HUVEC [2]): inactive | IC50 (SMMC-7721): 4.3 µM | Activity (PC-3): Toxic | IC50 (A549): 23.2 µM | inhibition (Chorioallantoic membrane): Active | IC50 (ECa-109 cell line): 14.7 µM | Activity (GES1): Toxic | inhibition (MCF7 [3]): Active | inhibition (MCF7 [4]): Active | Activity [5]: Toxic | Activity (MGC-803 [6]): Toxic | IC50 (B16): 17.9 µM | Activity (HUVEC [7]): Toxic | IC50 (MGC-803 [8]): 14.9 µM | Activity [9]: Non-Toxic | Activity (MCF7 [10]): Active | Activity [11]: Toxic | inhibition (MCF7 [12]): Active | inhibition [13]: Active | IC50 (HEK293): > 100 µM | IC50 (MDA-MB-231): 78.6 µM | solubility [14]: Soluble | IC50 (MCF7 [15]): 77 µM | Activity [16]: Non-Toxic | Activity (MCF7 [17]): Active | Activity [18]: Toxic
